Test [1] in a line: inhibitors of TNFa-induced NFkB p65 translocation, primary screen, imaging, HUVEC, MLSMR starter and 10KST1 sets (AID 438;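 active = inhibition above 20% together with a positive visual image hit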;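 note: compound added about 3h40 before a 20 min TNFalpha stimulation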;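 for inhibition: signal is the nuclear over cytoplasmic p65 intensity ratio per well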). As to conditions: HUVEC TNFa-induced p65 nuclear translocation; cell count: measured here: nuclei count (cytotoxicity indicator), at 2.08 µM; inhibition: at 2 µM, stronger effect = higher value, 0% TNFa-plus-vehicle, 100% no-TNFa wells.
Test [2] can be described thus: inhibitors of mutant huntingtin aggregation, primary screen, imaging, exon1htt(103Q)mCFP cells, high-content imaging (AID 483).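 For nuclei count: percent of the per-plate median nuclei count of sample wells.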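 Note: compound exposure lasted 3 days before fixation.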 As to conditions: exon1htt(103Q)mCFP cell line, aggregate imaging, at 2 µM; inhibition of aggregation: stronger effect = higher value; nuclei count: measured here: cell count, toxicity.
Test [3] is described as follows: inhibitors of E-selectin induction by TNFa, primary screen, imaging, HUVEC, immunofluorescence, MLSMR starter and 10KST1 sets (AID 487;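 active = visually confirmed hit in the image check and inhibition above 20%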;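 for inhibition: signal is fraction of cell area covered by stained E-selectin grains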;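 for nuclei count: 100% = median nuclei count of all wells on the same plate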). The note with it: HUVEC TNFalpha-induced E-selectin immunofluorescence imaging, at 2 µM; inhibition: stronger effect = higher value; nuclei count: measured here: cell number, toxicity.
The target of test [4] is Voltage-gated potassium channel subunit beta-2 (Rattus norvegicus) (UniProt P62483). Description: KvBeta enzyme negative modulators, primary screen, biochemical, NADPH fluorescence (AID 622;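 active = fluorescence slope higher than the sample average by over 3 SD, cut at about -0.22 in these data, passing the limit was not always enough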;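 note: slope of raw intensity against log time taken from 70 to 1610 s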). The note with it: recombinant KvBeta, 4-cyanobenzaldehyde reduction, at 10 µM, stronger effect = higher value.
Voltage-gated potassium channel subunit beta-2 (Rattus norvegicus), sequence (P62483 whole entry, looked up): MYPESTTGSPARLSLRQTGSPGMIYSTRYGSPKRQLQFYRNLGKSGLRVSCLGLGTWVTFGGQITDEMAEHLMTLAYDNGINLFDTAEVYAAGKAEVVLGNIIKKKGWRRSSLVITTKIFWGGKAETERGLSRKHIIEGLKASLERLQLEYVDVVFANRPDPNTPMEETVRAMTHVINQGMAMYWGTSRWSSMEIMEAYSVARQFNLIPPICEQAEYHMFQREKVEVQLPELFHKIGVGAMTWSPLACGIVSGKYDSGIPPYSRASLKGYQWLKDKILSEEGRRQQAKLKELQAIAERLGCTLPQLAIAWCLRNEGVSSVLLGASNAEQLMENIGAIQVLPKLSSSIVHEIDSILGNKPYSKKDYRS
Test [5] has the same target. Description: KvBeta positive modulators, primary screen, biochemical, NADPH fluorescence (AID 623;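 active = NADPH fluorescence slope more negative than the mean of all samples by about 3 SD, 99.7% confidence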;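 note: fluorescence intensity change per second fitted from 20 to 320 s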). The note with it: Recombinant KvBeta, NADPH fluorescence decrease slope, 10 min; at 10 µM; stronger effect = lower value.
Test [6] has as its target Alpha-2C adrenergic receptor (Homo sapiens) (UniProt P18825). The experiment in a line: modulators of alpha2C/GIRK thallium flux, primary screen, cell-based, HEK293 alpha2C/GIRK1/2 (AID 624;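 active = fluorescence slope after compound addition differing from the mean of all screened samples at 99.7% confidence, in either direction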;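 note: slope of fluorescence ratio to pre-addition baseline per second over 15 to 24 s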). The note with it: thallium flux BTC fluorescence, at 10 µM, actives lie on both sides.
Test [7] can be described thus: inhibitors of larval lipid processing in zebrafish, primary screen, whole organism, PED6 fluorescence, gall bladder and intestine (AID 686;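 active = a full or partial loss of lipid-probe fluorescence in the fish gall bladder, intestine or both, judged by eye; inactive = no fluorescence loss, or compound toxic to the fish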;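 note: larvae 5 to 7 days old with five fish per well; signal comes from phospholipase A2 cleavage of quenched PED6 carried via bile; overnight exposure to compound and PED6 before scoring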). The note with it: Zebrafish larvae PED6 lipid processing, fluorescence scoring; screened at 20 µM (by protocol). A digest of the protocol:
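Also added: quenched phospholipase substrate PED6, 100 nM final, ingested by larvae; System: zebrafish larvae, 5-7 d; Quantity: 5 larvae per well; Compound: 20 µM single dose; Schedule: overnight compound and PED6 incubation; Read-out: visual per-well fluorescence inhibition score; Measured by: By-eye fluorescence microscopy; Medium: E3.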

A short description of test [8]: inhibitors of Sendai virus-induced IRF3 signaling, primary screen, TLR/RLR signaling modifier project, cell-based, Sendai virus stimulus, luciferase, 10K MLSCN set (AID 602276;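 active = inhibition at or above 50% at 10 µM; inactive = inhibition below 50%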;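 note: firefly luciferase from ISG56 promoter only with Renilla not read in this screen; 0% = Sendai virus plus DMSO and 100% = medium plus DMSO without virus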). As to conditions: HEK293 RL24 IRF3 luciferase reporter, at 10 µM, stronger effect = higher value.
A short description of test [9]: inhibitors of poly I:C-induced TLR3 signaling, primary screen, cell-based, poly I:C stimulus, luciferase, 10K MLSCN set (AID 602277;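 active = inhibition of the reporter signal at or above 50%; inactive = inhibition below 50%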). The note with it: HEK293-TLR3 RL24 IRF3 luciferase reporter, at 10 µM, stronger effect = higher value. (Reporter assays use an easily measured gene product as a stand-in for the process of interest.)

Active and inactive are the calls of the source.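 Rule for the calls, unless noted: active = visual image review flags a hit and inhibition of aggregation exceeds 20%; inconclusive = visual hit but inhibition at or below 20%; inactive = no hit on visual image review.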

Alpha-2C adrenergic receptor (Homo sapiens), sequence (P18825 whole entry, looked up): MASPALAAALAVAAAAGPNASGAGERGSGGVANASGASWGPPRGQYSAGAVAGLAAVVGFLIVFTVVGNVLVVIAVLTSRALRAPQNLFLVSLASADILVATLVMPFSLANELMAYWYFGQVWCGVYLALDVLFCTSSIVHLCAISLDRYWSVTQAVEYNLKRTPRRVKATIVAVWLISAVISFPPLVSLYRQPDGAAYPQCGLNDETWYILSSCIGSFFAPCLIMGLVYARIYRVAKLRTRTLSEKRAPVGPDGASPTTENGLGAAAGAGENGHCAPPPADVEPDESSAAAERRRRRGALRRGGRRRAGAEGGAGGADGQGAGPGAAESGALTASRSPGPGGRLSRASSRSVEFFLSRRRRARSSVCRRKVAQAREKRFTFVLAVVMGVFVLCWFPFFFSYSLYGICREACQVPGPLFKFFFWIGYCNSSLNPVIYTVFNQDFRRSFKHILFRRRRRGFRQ

For `COCCN1C=C(C(=O)OC)C(c2cc3c(cc2Br)OCO3)C(C(=O)OC)=C1`, the cell count in test [1] is 629. In addition, the inhibition in test [1] was -7.8% (inactive); in test [3], 48.4% (inactive); in test [8] it was 13.3% (inactive); in test [9] it was 20.6% (inactive). In [2], the inhibition of aggregation was 1.1% (inactive). The nuclei count in [2] is 112%; in [3], 46.8%. Further, the fluorescence slope in test [4] was -0.377 (inactive). The NADPH fluorescence slope in test [5] is -6e-05 (inactive). Besides, the slope in [6] is 0.00391 (inactive). For the same compound, in test [7], the compound was called inactive.

In the case of `CCOC(=O)Cc1csc(NC(=O)c2cccc(OC)c2)n1`, the cell count in [1] was found to be 395. For the same compound, the inhibition in test [1] is 5.8% (inactive); in test [3], -15.2% (inactive); in test [8], 4.13% (inactive); in test [9], -6.24% (inactive). The inhibition of aggregation in [2] was -28.7% (inactive). Further, the values for the nuclei count in [2] and in test [3] were 97% and 113%, respectively. For the same compound, the fluorescence slope in [4] was -0.459 (inactive). In addition, the NADPH fluorescence slope in test [5] is -3.2e-05 (inactive). Besides, in test [6], the slope was 0.00478 (inactive). Also, in test [7], the compound was called inactive.

For `COC(=O)c1[nH]c2ccc(C)cc2c1NC(=O)CN1CCC(C)CC1`, the cell count in test [1] came to 340. The inhibition was -0.4% (inactive) in [1], -18.4% (inactive) in test [3], 4.88% (inactive) in test [8] and 2.95% (inactive) in test [9]. Further, the inhibition of aggregation in test [2] is 15.7% (inactive). The values for the nuclei count in test [2] and in [3] were 103% and 120%, respectively. For the same compound, in test [4], the fluorescence slope was -0.337 (inactive). In addition, in test [5], the NADPH fluorescence slope was -5.5e-05 (inactive). Besides, the slope in test [6] was 0.00492 (inactive). For the same compound, in test [7], the compound was classed as inactive.

Consider `COC(=O)Cn1cnc2sc(C)c(S(=O)(=O)N3CCC(C)CC3)c2c1=O`, for which, in test [1], the cell count came out at 543. The inhibition in [1] is -2.4% (inactive); in [3] it was -31.1% (inactive); in test [8], 6.12% (inactive); in test [9] it was 8.67% (inactive). Also, the inhibition of aggregation in test [2] was -10.1% (inactive). Also, the figures for the nuclei count in [2] and in test [3] were 106% and 101%, respectively. In addition, the fluorescence slope in test [4] is -0.473 (inactive). In addition, in test [5], the NADPH fluorescence slope is -2.3e-05 (inactive). In test [6], the slope was 0.00523 (inactive). For the same compound, in test [7], the compound was called inactive.

`CS(=O)(=O)N(CC(=O)N1CCCCCC1)c1ccc(Br)cc1`: the cell count in test [1] came to 485. Further, the inhibition was -38.8% (inactive) in test [1], 13.3% (inactive) in test [3], 15.8% (inactive) in test [8] and 16% (inactive) in test [9]. Also, in [2], the inhibition of aggregation is 20.1% (inactive). Further, the nuclei count was 81.6% in test [2] and 95.6% in [3]. The fluorescence slope in test [4] is -0.353 (inactive). In test [5], the NADPH fluorescence slope was -5.4e-05 (inactive). Besides, the slope in [6] is 0.00619 (inactive). The compound was classed as inactive in test [7].

In the case of `O=C(NCC(=O)N(c1cccnc1)C(C(=O)NC1CCCCC1)c1cccnc1)c1ccco1` (stereo unspecified), the cell count in [1] is 424. The inhibition in test [1] was 6.8% (inactive); in test [3], -37.8% (inactive); in test [8], 9.81% (inactive); in test [9], 6.29% (inactive). In addition, the inhibition of aggregation in [2] is 6.3% (inactive). Besides, the nuclei count came to 109% in test [2] and 110% in [3]. In addition, the fluorescence slope in test [4] was -0.39 (inactive). Further, in test [5], the NADPH fluorescence slope is -5.1e-05 (inactive). In [6], the slope was 0.00388 (inactive). In addition, in [7], the result was inactive.

For `CNC(=O)c1ccc2nc(NC(C)=O)sc2c1`, the cell count in [1] came to 382. Further, the inhibition in test [1] was -10.3% (inactive); in test [3] it was 13.2% (inactive); in test [8], -11.9% (inactive); in [9], -21.9% (inactive). For the same compound, in test [2], the inhibition of aggregation is 4.1% (inactive). Moreover, the nuclei count in test [2] came out at 74.6%; in test [3], 56.8%. In addition, the fluorescence slope in [4] was -0.327 (inactive). The NADPH fluorescence slope in [5] is -6.5e-05 (inactive). For the same compound, the slope in test [6] was 0.00564 (inactive). The call in test [7] was inactive.

Take `COC(=O)c1ccc(COC(=O)c2c(C)nn(Cc3ccccc3Cl)c2Cl)o1`: the cell count in [1] came out at 431. Moreover, the inhibition in test [1] was -20.9% (inactive); in test [3] it was 46.3% (inactive); in test [8], 17.9% (inactive); in test [9] it was 19.2% (inactive). The inhibition of aggregation in test [2] is 7% (inactive). Besides, the nuclei count stood at 73.5% in test [2] and 70.3% in test [3]. Besides, the fluorescence slope in test [4] is -0.408 (inactive). Besides, in test [5], the NADPH fluorescence slope is 1.7e-05 (inactive). For the same compound, the slope in [6] is 0.00741 (inactive). For the same compound, the compound was called inactive in test [7].

Consider `CCn1c(SCC(N)=O)nnc1-c1ccc(S(=O)(=O)N2CCN(C)CC2)cc1`, for which the cell count in test [1] was 736. Further, the inhibition is -10.2% (inactive) in test [1], -11.3% (inactive) in test [3], -10.4% (inactive) in test [8] and -10.4% (inactive) in test [9]. The inhibition of aggregation in [2] was -23.3% (inactive). In addition, the nuclei count in [2] amounted to 118%; in test [3], 129%. For the same compound, in test [4], the fluorescence slope was -0.396 (inactive). The NADPH fluorescence slope in test [5] is -1.7e-05 (inactive). Further, the slope in [6] was 0.00446 (inactive). In test [7], the compound was called inactive.

Regarding `Cc1nc2c(-c3ccccc3)c(C)[nH]n2c(=O)c1Cl`, the cell count in test [1] was found to be 277. In addition, the inhibition in test [1] was -8.3% (inactive); in test [3] it was -5.5% (inactive); in [8] it was -11.4% (inactive); in test [9], -22.1% (inactive). Also, the inhibition of aggregation in test [2] is 2.3% (inactive). Besides, the nuclei count in [2] came to 109%; in test [3], 84.2%. Also, in test [4], the fluorescence slope is -0.485 (inactive). In addition, in test [5], the NADPH fluorescence slope is 3e-05 (inactive). Also, in test [6], the slope was 0.00434 (inactive). Also, the compound was called inactive in [7].

As to `COC(=O)c1sc(S(=O)(=O)N2CCN(c3ccccc3)CC2)c(C(=O)OC)c1C`, the cell count in test [1] was found to be 394. Also, the inhibition in test [1] is 3.6% (inactive); in test [3], -151% (inactive); in test [8], 19.8% (inactive); in test [9] it was 22.7% (inactive). For the same compound, the inhibition of aggregation in test [2] is -23.7% (inactive). Besides, the results for the nuclei count in [2] and in [3] were 76.7% and 117%, respectively. The fluorescence slope in [4] is -0.385 (inactive). In addition, the NADPH fluorescence slope in [5] is -3.6e-05 (inactive). For the same compound, the slope in test [6] was 0.00645 (inactive). Further, the result in test [7] was inactive.

Regarding `O=C(O)c1ccc(NC(=O)c2cccs2)cc1`, in test [1], the cell count amounted to 464. In addition, the inhibition in test [1] is 1.2% (inactive); in test [3], -75.3% (inactive); in test [8], 9.12% (inactive); in [9] it was 13.8% (inactive). Further, in test [2], the inhibition of aggregation was 6.1% (inactive). In addition, the values for the nuclei count in [2] and in test [3] were 89.3% and 117%, respectively. In test [4], the fluorescence slope is -0.362 (inactive). Also, in test [5], the NADPH fluorescence slope is -2.7e-05 (inactive). Besides, the slope in test [6] is 0.00441 (inactive). The compound was classed as inactive in [7].

`COc1ccccc1NC(=O)N(Cc1ccco1)Cc1cc2c(C)ccc(C)c2[nH]c1=O`: the cell count in test [1] was found to be 722. Besides, the inhibition in [1] was -11.9% (inactive); in test [3] it was -13.2% (inactive); in [8] it was 12.5% (inactive); in [9], 5.06% (inactive). The inhibition of aggregation in test [2] is 2.5% (inactive). The nuclei count stood at 98.7% in [2] and 100% in test [3]. In addition, the fluorescence slope in test [4] was -0.463 (inactive). Further, in test [5], the NADPH fluorescence slope was -4.7e-05 (inactive). The slope in test [6] was 0.00639 (inactive). Also, in test [7], the compound was called inactive.

By inhibition is commonly meant the relative decrease from the control value, in per cent.

The record behind these values is PubChem BioAssay.
